# Ecoli WT expand: growth inhibitors of E. coli BW25113 wild type; OD600 absorbance; growth inhibition, % at 100 µM; actives 0.15% (n = 98,000); AID 710;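 active = growth inhibition above about 50% at one test dose, limit read from the data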;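 note: growth measured after 20 h incubation at 37 °C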
# Ecoli tolC: growth inhibitors of E. coli BW25113 tolC mutant. actives 2.2% (n = 65,000). AID 573. growth inhibition, % at 10 µM (by protocol). OD615;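 active = growth inhibition at or above a cutoff equal to the mean over every tested compound plus 3 SD, cut at about 60% in these data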;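 note: growth measured after 20 h incubation at 37 °C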
#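 Assay system: tolC-deleted E. coli BW25113. Medium: kanamycin-containing LB broth (50 µg/mL). Dosing: 10 µM final, single dose. Timing: bacterial growth with compound for 20 h at 37 °C. Detection: A615 absorbance measurement. Read-out basis: growth inhibition in percent.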
# PostGolgi yeast: growth inhibition of a yeast mutant, post-Golgi transport screen. post-Golgi transport phenotypic cell assay. inhibition, % at 10 µM. actives 0.9% (n = 98,000). AID 739;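 note: yeast cells grown in 1536-well plates; yeast grown about 18 h at 30C before absorbance read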
# PostGolgi ctrl: inhibits growth of the yeast control strain. actives 5% (n = 98,000). AID 738. inhibition, % at 10 µM. efflux-deficient yeast background strain, growth absorbance A615, 16 h
# Cav3 T inh: inhibitors of human Cav3.2 T-type calcium channel; O95180; Cav3.2-expressing cells, Fluo-4 calcium fluorescence FDSS; stronger effect = lower value; B-score at 10 µM; actives 4% (n = 100,000); AID 449739;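 active = single-dose well whose peak fluorescence ratio is a statistical outlier from its plate by either plate-standardised score or position-corrected B-score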
# Hits are given with their value; 0 = inactive; - = not tested or not shown. Compounds with a hit are over-represented: about 8.4% of the library has one in this group of screens. Cut-off read from the data, not from the text of the source, unless noted: active = inhibition above about 30%; inactive = the rest.
SMILES,Ecoli WT expand,Ecoli tolC,PostGolgi yeast,PostGolgi ctrl,Cav3 T inh
c1cncc(-c2nc(Oc3ccc(-c4nnco4)cc3)c3c4c(sc3n2)CCCC4)c1,-,0,-,-,-
O=C(c1ccccc1)N1CC(COc2ccccc2)OC(c2ccco2)O1 (configuration not stated),0,0,0,0,-4
Cc1ccc(S(=O)(=O)Nc2nc3ccccc3s2)cc1,0,-,0,32,0
CCOc1ccc(-n2c(N)c(C(=O)NCc3cccnc3)sc2=S)cc1,0,-,0,32,0
COc1ccc(CNC(=O)C2CCCN(S(=O)(=O)c3cc(C)ccc3OC)C2)cc1 (configuration not stated),0,0,0,40,-3.3
CC1CCC/C(=N\NC(=S)NCc2ccccc2)C1 (configuration not stated),0,-,0,0,0
O=C(OCc1nnc(-c2ccc(Cl)cc2)o1)c1ccncc1,0,0,0,0,0
COCC(=O)N(Cc1cc2cc(OC)ccc2[nH]c1=O)c1ccc(C)cc1,0,0,0,0,0
O=C(CNS(=O)(=O)c1ccc(F)cc1)N1CCN(c2ccccc2)CC1,0,0,0,0,0
Cc1cc(C)n(C(=O)c2ccc(C)c(S(=O)(=O)N3CCCC3)c2)n1,0,0,0,32,0
Cc1ccc(NC(=O)CSCCc2ccccn2)nc1,0,-,0,0,0
N=c1c2c(-c3ccccc3)c(-c3ccccc3)oc2ncn1CCN1CCOCC1,0,0,0,72,0
CC(C)CCNC(=O)C12CN(Cc3ccccc3)CC1C(c1ccc([N+](=O)[O-])cc1)=NO2 (configuration not stated),0,-,0,0,0
N#CCSc1nnc(COc2cccc3ccccc23)n1-c1ccccc1,0,0,0,31,-4.6
CCOCCCNc1ncnc2c1[nH]c1ccccc12,0,0,0,0,0
COc1ccc(S(=O)(=O)N2CCCC(C(=O)Nc3ccc(OC)c(OC)c3)C2)cc1 (configuration not stated),0,0,0,39,0
CCC(=O)c1ccc(O)c(CC=C(C)C)c1,0,-,0,31,0
N#CCCn1nc(-c2ccccc2)cc1Nc1ccccc1NC(=O)c1cccs1,0,0,0,0,0
O=C(COC(=O)CCc1ccc(S(=O)(=O)N2CCCCC2)cc1)Nc1ccc2c(c1)OCO2,0,0,0,0,-5.5
COc1ccccc1-c1cc(C(=O)N/N=C/c2cccs2)c2ccccc2n1,0,-,0,33,-
Cc1ccccc1N/C(SCc1ccc(Cl)cc1)=C(/C#N)C(=O)NCc1ccco1,0,-,0,0,-5.5
Cn1cccc1Cc1nnc(SCC(=O)Nc2ccc(F)cc2)n1-c1ccc(F)cc1,0,0,0,0,-4.2
CCOc1ccccc1NC1c2ccccc2C(=O)N1c1ccc(C)cn1 (configuration not stated),0,0,0,33,0
CC12CCC(C(=O)NCc3ccccc3)(OC1=O)C2(C)C (configuration not stated),0,0,0,0,0
CC(=O)Nc1nc(SCCCc2ccccc2)n[nH]1,0,0,0,0,0
SMILES,Ecoli WT expand,Ecoli tolC,PostGolgi yeast,PostGolgi ctrl,Cav3 T inh
CCc1ccc(C2CC(=O)NC(SCC(=O)OC(C)C)=C2C#N)cc1 (configuration not stated),0,0,0,0,-8.4
CCCCCCOC(=O)C(C#N)c1nc2ccccc2nc1N1CCN(C)CC1 (configuration not stated),0,100,0,0,0
CCc1nnc(NC(=O)C2CCN(c3nc(C)cc(C)n3)CC2)s1,0,0,0,0,0
COc1ccc(C2C(C(=O)Nc3ccccc3)=C(C)N=C3SCC(=O)N32)cc1 (configuration not stated),-,-,-,-,-9.9
COC(=O)c1cc2oc(C)cc2n1CC(=O)N1CCCc2ccccc21,0,0,0,0,-
S=c1nc2ccccc2c2nc(-c3ccccc3)[nH]n12,0,0,0,44,-
CCn1c(CNc2ccc(Cl)cc2)nnc1SCc1ccc(C)cc1,-,-,-,-,-3.8
COc1ccc(S(=O)(=O)N2CCCC(C(=O)NCc3ccco3)C2)cc1Cl (configuration not stated),0,0,0,0,0
CCCCOc1ccc(C(=O)OC(C)CN(C)C)cc1 (configuration not stated),0,0,0,0,-
Cc1cc(O)c(C(C)C)cc1NS(=O)(=O)c1ccccc1,0,0,0,0,0
CC1CC(NC(=O)C2(C)CC2(Cl)Cl)CC(C)(C)C1 (configuration not stated),0,-,0,0,0
COc1ccc(-c2nnc(N3CCCCC3)c3ccccc23)cc1,0,-,0,0,-4.6
Cc1cc(/C=C2\SC(=S)NC2=O)c(C)n1C,0,-,0,52,0
c1ccc(-c2ccccc2-c2nc(-c3cccnc3)no2)cc1,0,98,38,34,-5
OC(CNCc1ccc(F)cc1)(c1ccc(F)cc1)c1ccc(F)cc1,0,-,0,0,-4.2
O=C(Nc1c(Cl)cc(Cl)cc1-c1nc2ccccc2s1)c1ccc(Br)o1,0,-,0,0,0
CCn1c(=O)c2c(nc3n2CCCN3CCc2ccccc2)n(C)c1=O,0,0,0,0,0
COc1cc(O)c(C(C)=O)c(CC(=O)O)c1,-,-,-,-,0
O=C(CSc1nc2c(sc3ccccc32)c(=O)n1Cc1ccco1)NCC1CCCO1 (configuration not stated),0,0,0,32.2,0
CC1=C(C(=O)N2CCCCC2)C(c2cccs2)C2=C(CCCC2=O)N1 (configuration not stated),0,0,0,0,0
NC(=O)c1cc(-c2ccccc2)nc(N2CCCCCC2)n1,0,0,0,36.9,0
c1ccc(-c2cc(-c3nc(-c4cccnc4)no3)c3ccccc3n2)cc1,-,0,-,-,-
CC1CCC(C(C)C)C(OCC(O)CN2CCN(Cc3ccccc3)CC2)C1 (configuration not stated),0,-,103,30,-
Cn1cccc1Cc1nnc(SCC(=O)N2CCc3ccccc32)n1CCc1ccccc1,0,0,0,0,-8.7
Cc1ccccc1CN1C(=O)C2(OCCCO2)c2ccccc21,0,0,0,0,0
SMILES,Ecoli WT expand,Ecoli tolC,PostGolgi yeast,PostGolgi ctrl,Cav3 T inh
Cc1ccc(-c2nc3ccc(C(=O)O)cc3nc2-c2ccc(C)cc2)cc1,0,-,0,0,0
O=C(c1ccccc1)N1CCN(C2c3cccc4cccc(c34)C2NS(=O)(=O)c2ccccc2)CC1 (configuration not stated),0,-,0,0,0
CC(NC(=O)CSc1nc2sc3c(c2c(=O)n1-c1ccccc1)CCCC3)c1ccccc1 (configuration not stated),-,-,-,-,-6.5
CC(C)c1nnc(NC(=O)CCC(=O)NCc2ccco2)s1,0,0,0,0,0
CCc1ccc(-c2nc(CN3CCC(C(=O)NCCc4ccc(OC)c(OC)c4)CC3)c(C)o2)cc1,0,0,0,0,0
Cc1noc(C)c1COc1ccc(C(=O)OCc2nnc(-c3ccc(Cl)cc3)o2)cc1,0,0,0,0,-6.31
CCN1c2ccccc2-c2nc3ccccc3n2C1c1ccncc1 (configuration not stated),0,0,0,0,0
O=C(Nc1ccc(N2CCN(C(=O)c3ccc(Cl)cc3)CC2)cc1)c1ccc(Br)o1,0,0,0,54,0
CSc1n[nH]c(-c2sccc2OCc2ccc(C)cc2)n1,0,-,0,0,-3.7

# Screening data as filed in PubChem.
